In ChEMBL document CHEMBL1133390, “Effects of stilbene constituents from rhubarb on nitric oxide production in lipopolysaccharide-activated macrophages” (Bioorg Med Chem Lett, 2000):

Tests used:
Format in all cases: functional
Mus musculus [1] = species: Mus musculus; assay: Inhibitory activity against nitric oxide production in LPS-activated mouse peritoneal macrophages
Outline: (§1)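 Peritoneal exudate cells from male ddY mice, 5 × 10^5 cells/well, pre-cultured 1 h at 37 °C in RPMI 1640 with 5% FCS. Nonadherent cells washed off; adherent macrophages (>95%) given 10 µg/mL LPS plus test compound (DMSO, final 0.5%) for 20 h. Nitrite in medium measured by Griess reagent. Inhibition calculated relative to LPS-stimulated and unstimulated wells; IC50 determined graphically (N=4).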

Mus musculus [2] = species: Mus musculus; assay: Compound (at 100 uM) was tested for inhibition against nitric oxide production in LPS-activated mouse peritoneal macrophages; outline: as §1
Mus musculus [3] = species: Mus musculus; assay: Compound was tested for inhibitory activity against nitric oxide production in LPS-activated mouse peritoneal macrophages (*,showed cytotoxicity at 100 uM)
Mus musculus [4] = species: Mus musculus; assay: Compound (at 30 uM) was tested for inhibition against nitric oxide production in LPS-activated mouse peritoneal macrophages
Mus musculus [5] = species: Mus musculus; assay: Compound was tested for inhibitory activity against nitric oxide production in LPS-activated mouse peritoneal macrophages (*,showed cytotoxicity at 30 uM)
Mus musculus [6] = species: Mus musculus; assay: Compound (at 10 uM) was tested for inhibition against nitric oxide production in LPS-activated mouse peritoneal macrophages

Row | Structure (SMILES) | IC50 (Mus musculus [1]) [µM] | inhibition at 100 µM (Mus musculus [2]) [%] | other results
1 | COc1cc(/C=C/c2ccc(OC)c(OC)c2)cc(OC)c1 [(E)-3,4,3',5'-TETRAMETHOXYSTILBENE] | 28 | – | –
2 | COc1cc(O)cc(/C=C/c2ccc(OC)c(OC)c2)c1 | – | – | IC50 (Mus musculus [3]): 19 µM
3 | COc1ccc(/C=C/c2cc(O)cc(O[C@@H]3O[C@H](CO)[C@@H](O)[C@H](O)[C@H]3O)c2)cc1 | > 100 | 13 | –
4 | O=C1c2cccc(O)c2C(=O)c2c(O[C@@H]3O[C@H](CO)[C@@H](O)[C@H](O)[C@H]3O)cc(CO)cc21 | > 100 | 46 | –
5 | COc1ccc(/C=C/c2cc(O)cc(O)c2)cc1 [RESVERATROL 4'-METHYL ETHER] | – | – | inhibition at 30 µM (Mus musculus [4]): 13%; IC50 (Mus musculus [3]): > 30 µM
6 | c1ccc(CCc2ccccc2)cc1 | > 100 | 26 | –
7 | Cc1cc(O)c2c(c1)C(=O)c1cccc(O)c1C2=O [CHRYSOPHANOL] | > 100 | 2 | –
8 | COc1ccc(/C=C/c2cc(OC)cc(OC)c2)cc1 [TRISMETHOXYRESVERATROL] | 22 | – | –
9 | O=C(O)c1cc(O)c(O)c(O)c1 [GALLIC ACID] | 63 | – | –
10 | O=C1c2cccc(O)c2C(=O)c2c(O)cc(CO)cc21 [ALOE-EMODIN] | – | – | IC50 (Mus musculus [5]): > 10 µM; inhibition at 10 µM (Mus musculus [6]): 38%
11 | C(=C\c1ccccc1)/c1ccccc1 | > 100 | 21 | –
12 | COc1cc(/C=C/c2cc(O)cc(O[C@@H]3O[C@H](CO)[C@@H](O)[C@H](O)[C@H]3O)c2)ccc1O | > 100 | 5 | –
13 | Oc1ccc(CCc2cc(O)cc(O)c2)cc1 [DIHYDRORESVERATROL] | 76 | – | –
14 | COc1cc(/C=C/c2ccc(OC)c(O)c2)cc(OC)c1 | – | – | IC50 (Mus musculus [3]): 23 µM
15 | OC[C@H]1O[C@@H](Oc2cc(/C=C/c3cc(O)cc(O)c3)ccc2O)[C@H](O)[C@@H](O)[C@@H]1O | > 100 | 10 | –
16 | COc1ccc(/C=C/c2cc(O)cc(O[C@@H]3O[C@H](CO)[C@@H](O)[C@H](O)[C@H]3O)c2)cc1O [RHAPONTIN] | > 100 | 25 | –
17 | Cc1cc(O)c2c(c1)C(=O)c1cccc(O[C@@H]3O[C@H](CO)[C@@H](O)[C@H](O)[C@H]3O)c1C2=O [PULMATIN] | > 100 | 31 | –
18 | COc1ccc(CCc2cc(O)cc(O[C@@H]3O[C@H](CO)[C@@H](O)[C@H](O)[C@H]3O)c2)cc1O | > 100 | 8 | –
19 | Cc1cc(O[C@@H]2O[C@H](CO)[C@@H](O)[C@H](O)[C@H]2O)c2c(c1)C(=O)c1cccc(O)c1C2=O [CHRYSOPHANEIN] | > 100 | 20 | –

Further lines, with some results ahead:

Row | IC50 (Mus musculus [1]) [µM] | Structure (SMILES) | inhibition at 100 µM (Mus musculus [2]) [%] | other results
20 | 48 | COc1ccc(/C=C/c2cc(O)cc(O)c2)cc1O | – | –
21 | 27 | COC[C@H]1O[C@@H](Oc2cc(/C=C/c3cc(OC)cc(OC)c3)ccc2OC)[C@H](OC)[C@@H](OC)[C@@H]1OC | – | –
22 | 63 | COc1cc(/C=C/c2cc(O)cc(O)c2)ccc1O | – | –
23 | > 100 | OC[C@H]1O[C@@H](Oc2cc(CCc3cc(O)cc(O)c3)ccc2O)[C@H](O)[C@@H](O)[C@@H]1O | 6 | –
24 | 69 | COc1cc(O[C@@H]2O[C@H](CO)[C@@H](O)[C@H](O)[C@H]2O)c2c(O)c(C(C)=O)c(C)cc2c1 | – | –
25 | > 100 | Cc1cc(O)c2c(c1)C(=O)c1cccc(O[C@@H]3O[C@H](COC(=O)c4cc(O)c(O)c(O)c4)[C@@H](O)[C@H](O)[C@H]3O)c1C2=O | 31 | –
26 | 68 | Oc1ccc(/C=C/c2cc(O)cc(O)c2)cc1 [RESVERATROL] | – | –
27 | 13 | COc1ccc(/C=C/c2cc(O)cc(O[C@@H]3O[C@H](CO)[C@@H](O)[C@H](O)[C@H]3OC(=O)c3cc(O)c(O)c(O)c3)c2)cc1O | – | –
28 | 32 | Oc1cc(O)cc(CCc2ccc(O)c(O)c2)c1 | – | –
29 | 23 | Oc1cc(O)cc(/C=C/c2ccc(O)c(O)c2)c1 [PICEATANNOL] | – | –
30 | 5.8 | COC[C@H]1O[C@@H](Oc2cc(/C=C/c3ccc(OC)c(OC)c3)cc(OC)c2)[C@H](OC)[C@@H](OC)[C@@H]1OC | – | –
31 | 11 | COc1ccc(/C=C/c2cc(O)cc(O[C@@H]3O[C@H](COC(=O)c4cc(O)c(O)c(O)c4)[C@@H](O)[C@H](O)[C@H]3O)c2)cc1O | – | –
32 | 49 | COc1ccc(CCc2cc(O)cc(O)c2)cc1O | – | –
33 | 40 | O=C(/C=C/c1ccc(O)c(O)c1)OCCc1ccccc1 [CAFFEIC ACID PHENETHYL ESTER] | – | –
